“Also recorded” adds a separate entry of the source.
Assays:
Format in all cases: in vivo, human
[1] = test system: advanced solid tumors; test: Antitumor efficacy
Procedure, shortened: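 Open-label single-centre 3+3 trial in advanced solid tumors. Oral PI3K-inhibitor test compound was given at 50, 80 or 100 mg/day continuously. […] Imaging after each even-numbered cycle; best response per RECIST. FFPE tumor PTEN IHC scored 0/1+/2+.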

[2] = test system: patients with advanced solid tumors; test: Adverse events
[3] = Plasma pharmacokinetics of buparlisib, non-compartmental analysis; details: oral; for AUC(0-t) / Cmax / Tmax: human, plasma; for AUC(0-t): AUC0–8 h
Procedure, shortened: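 Patients on either platinum/taxane schedule received the oral PI3K-inhibitor test compound at 50 to 100 mg/day. Plasma was sampled on cycle 1/day 1 at 0, 15, 30 and 60 min and at 2, 3, 4.5, 6 and 8 h, plus day 8 pre-dose (taken as 168 h). Non-compartmental analysis: Cmax and Tmax observed; AUClast by linear trapezoidal rule; terminal rate constant by regression of the log-linear terminal phase.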

[4] = 25 patients measurable by RECIST, both groups
[5] = Group 1 (n = 16 subjects), with carboplatin + paclitaxel q21 days
[6] = Group 2 (n = 14 subjects), with carboplatin + weekly paclitaxel q28 days
[7] = 50 mg, Group 1, 50 mg, n = 6, cycle 1/day 1, mean
[8] = 50 mg, Group 2, 50 mg, n = 4, cycle 1/day 1, mean
[9] = 80 mg, Group 1, 80 mg, n = 3, cycle 1/day 1, mean
[10] = 80 mg, Group 2, 80 mg, n = 6, cycle 1/day 1, mean
[11] = 100 mg, Group 1, 100 mg, n = 7, cycle 1/day 1, mean
[12] = 100 mg, Group 2, 100 mg, n = 4, cycle 1/day 1, mean

With Nc1cc(C(F)(F)F)c(-c2cc(N3CCOCC3)nc(N3CCOCC3)n2)cn1 [buparlisib] the “best response: confirmed partial response (PR)” value [1, 4] was “four”, the “best response: progression of disease” value [1, 4] was “three” and the “confirmed objective response rate” value ([1]; 25 patients with measurable disease, Groups 1 and 2 (1 CR, 4 PRs; 5/25)) was 20%. For the same compound, the “patients with reductions in measurable disease of at least 20 % and/or at least six cycles” value ([1]; of patients who completed at least one cycle (18/25)) was 72%, the “patients with reductions in measurable disease of at least 20 % and/or at least six cycles” value ([1]; of patients who received any study treatment (18/30)) was 60% and the “duration of disease control” value ([1]; one person, metastatic parotid carcinoma to bone, loss of PTEN expression, Group 2) was “approximately 20 months”. The alkaline phosphatase nadir ([1]; same parotid carcinoma patient, baseline 236, normal range 45–129 U/L) was 80 U/L, the “outcome in patients with loss of PTEN expression” value ([1]; three patients, PTEN IHC score = 0) was “all derived clinical benefit from treatment; also recorded: experienced objective radiographic tumor reductions or clinical benefit” and the “ALT and/or AST elevation, any grade” value [2, 5] was 9 (56) n (%). For the same compound, the “ALT and/or AST elevation, ≥Grade 3” value [2, 5] was 2 (13) n (%), the “Alkaline phosphatase, increased, any grade” value [2, 5] was 14 (88) n (%) and the “Alkaline phosphatase, increased, ≥Grade 3” value [2, 5] was 2 (13) n (%). The “Alopecia, any grade” value [2, 5] was 14 (88) n (%), the “Anemia, any grade” value [2, 5] was 13 (81) n (%) and the “Anemia, ≥Grade 3” value [2, 5] was 2 (13) n (%). For the same compound, the “Anorexia, any grade” value [2, 5] was 13 (81) n (%), the “Anorexia, ≥Grade 3” value [2, 5] was 1 (6) n (%) and the “Anxiety, any grade” value [2, 5] was 6 (38) n (%). For the same compound, the “Anxiety, ≥Grade 3” value [2, 5] was 0 n (%), the “Arthralgia, any grade” value [2, 5] was 13 (81) n (%) and the “Arthralgia, ≥Grade 3” value [2, 5] was 1 (6) n (%). For the same compound, the “Constipation, any grade” value [2, 5] was 11 (69) n (%), the “Constipation, ≥Grade 3” value [2, 5] was 0 n (%) and the “Cough, any grade” value [2, 5] was 9 (56) n (%). The “Cough, ≥Grade 3” value [2, 5] was 0 n (%), the “Depressed mood, any grade” value [2, 5] was 6 (38) n (%) and the “Depressed mood, ≥Grade 3” value [2, 5] was 1 (6) n (%). The “Diarrhea, any grade” value [2, 5] was 14 (88) n (%), the “Diarrhea, ≥Grade 3” value [2, 5] was 1 (6) n (%) and the “Dizziness, any grade” value [2, 5] was 10 (63) n (%). For the same compound, the “Dizziness, ≥Grade 3” value [2, 5] was 0 n (%), the “Dyspnea, any grade” value [2, 5] was 11 (69) n (%) and the “Dyspnea, ≥Grade 3” value [2, 5] was 0 n (%). The “Fatigue, any grade” value [2, 5] was 14 (88) n (%), the “Fatigue, ≥Grade 3” value [2, 5] was 1 (6) n (%) and the “Hypercholesterolemia, any grade” value [2, 5] was 7 (44) n (%). For the same compound, the “Hypercholesterolemia, ≥Grade 3” value [2, 5] was 0 n (%), the “Hyperglycemia, any grade” value [2, 5] was 15 (94) n (%) and the “Hyperglycemia, ≥Grade 3” value [2, 5] was 2 (13) n (%). For the same compound, the “Hypertension, any grade” value [2, 5] was 6 (38) n (%), the “Hypertension, ≥Grade 3” value [2, 5] was 0 n (%) and the “Hypertriglyceridemia, any grade” value [2, 5] was 7 (44) n (%). The “Hypertriglyceridemia, ≥Grade 3” value [2, 5] was 0 n (%), the “Hypoalbuminemia, any grade” value [2, 5] was 14 (88) n (%) and the “Hypoalbuminemia, ≥Grade 3” value [2, 5] was 0 n (%). For the same compound, the “Hypocalcemia, any grade” value [2, 5] was 6 (38) n (%), the “Hypocalcemia, ≥Grade 3” value [2, 5] was 1 (6) n (%) and the “Hypomagnesemia, any grade” value [2, 5] was 10 (63) n (%). For the same compound, the “Hypomagnesemia, ≥Grade 3” value [2, 5] was 0 n (%), the “Hyponatremia, any grade” value [2, 5] was 8 (50) n (%) and the “Hyponatremia, ≥Grade 3” value [2, 5] was 3 (19) n (%). The “Hypophosphatemia, any grade” value [2, 5] was 2 (13) n (%), the “Hypophosphatemia, ≥Grade 3” value [2, 5] was 2 (13) n (%) and the “INR, increased, any grade” value [2, 5] was 6 (38) n (%). The “INR, increased, ≥Grade 3” value [2, 5] was 0 n (%), the “Leukopenia, any grade” value [2, 5] was 12 (75) n (%) and the “Leukopenia, ≥Grade 3” value [2, 5] was 2 (13) n (%). The “Lymphopenia, any grade” value [2, 5] was 12 (75) n (%), the “Lymphopenia, ≥Grade 3” value [2, 5] was 12 (75) n (%) and the “Mucositis, oral, any grade” value [2, 5] was 6 (38) n (%). For the same compound, the “Mucositis, oral, ≥Grade 3” value [2, 5] was 0 n (%), the “Myalgia, any grade” value [2, 5] was 11 (69) n (%) and the “Myalgia, ≥Grade 3” value [2, 5] was 1 n (%). For the same compound, the “Nausea, any grade” value [2, 5] was 12 (75) n (%), the “Nausea, ≥Grade 3” value [2, 5] was 0 n (%) and the “Neuropathy, sensory, any grade” value [2, 5] was 7 (44) n (%). The “Neuropathy, sensory, ≥Grade 3” value [2, 5] was 1 (6) n (%), the “Neutropenia, any grade” value [2, 5] was 4 (25) n (%) and the “Neutropenia, ≥Grade 3” value [2, 5] was 2 (13) n (%). For the same compound, the “Rash, skin toxicity, any grade” value [2, 5] was 13 (81) n (%), the “Rash, skin toxicity, ≥Grade 3” value [2, 5] was 0 n (%) and the “Thrombocytopenia, any grade” value [2, 5] was 13 (81) n (%). For the same compound, the “Thrombocytopenia, ≥Grade 3” value [2, 5] was 3 (19) n (%), the “incidence rate of ≥grade 3 leukopenia” value ([2]; Group 2) was 64% and the “incidence rate of ≥grade 3 neutropenia” value ([2]; Group 2) was 79%. For the same compound, the “ALT and/or AST elevation, any grade” value [2, 6] was 6 (43) n (%), the “ALT and/or AST elevation, ≥Grade 3” value [2, 6] was 1 (7) n (%) and the “Alkaline phosphatase, elevated, any grade” value [2, 6] was 5 (36) n (%). For the same compound, the “Alkaline phosphatase, elevated, ≥Grade 3” value [2, 6] was 1 (7) n (%), the “Alopecia, any grade” value [2, 6] was 11 (79) n (%) and the “Anemia, any grade” value [2, 6] was 14 (100) n (%). For the same compound, the “Anemia, ≥Grade 3” value [2, 6] was 1 (7) n (%), the “Anorexia, any grade” value [2, 6] was 9 (64) n (%) and the “Anorexia, ≥Grade 3” value [2, 6] was 0 n (%). For the same compound, the “Anxiety, any grade” value [2, 6] was 5 (36) n (%), the “Anxiety, ≥Grade 3” value [2, 6] was 0 n (%) and the “Arthralgia, any grade” value [2, 6] was 7 (50) n (%). The “Arthralgia, ≥Grade 3” value [2, 6] was 0 n (%), the “Constipation, any grade” value [2, 6] was 8 (57) n (%) and the “Constipation, ≥Grade 3” value [2, 6] was 0 n (%). The “Cough, any grade” value [2, 6] was 8 (57) n (%), the “Cough, ≥Grade 3” value [2, 6] was 0 n (%) and the “Diarrhea, any grade” value [2, 6] was 7 (50) n (%). The “Diarrhea, ≥Grade 3” value [2, 6] was 0 n (%), the “Dyspepsia, any grade” value [2, 6] was 6 (43) n (%) and the “Dyspepsia, ≥Grade 3” value [2, 6] was 0 n (%). For the same compound, the “Fatigue, any grade” value [2, 6] was 11 (79) n (%), the “Fatigue, ≥Grade 3” value [2, 6] was 2 (14) n (%) and the “Hypercholesterolemia, any grade” value [2, 6] was 9 (64) n (%). For the same compound, the “Hypercholesterolemia, ≥Grade 3” value [2, 6] was 0 n (%), the “Hyperglycemia, any grade” value [2, 6] was 14 (100) n (%) and the “Hyperglycemia, ≥Grade 3” value [2, 6] was 0 n (%). For the same compound, the “Hypertension, any grade” value [2, 6] was 6 (43) n (%), the “Hypertension, ≥Grade 3” value [2, 6] was 0 n (%) and the “Hypertriglyceridemia, any grade” value [2, 6] was 8 (57) n (%). The “Hypertriglyceridemia, ≥Grade 3” value [2, 6] was 1 (7) n (%), the “Hypoalbuminemia, any grade” value [2, 6] was 13 (93) n (%) and the “Hypoalbuminemia, ≥Grade 3” value [2, 6] was 0 n (%). For the same compound, the “Hypocalcemia, any grade” value [2, 6] was 5 (36) n (%), the “Hypocalcemia, ≥Grade 3” value [2, 6] was 0 n (%) and the “Hypokalemia, any grade” value [2, 6] was 5 (36) n (%). The “Hypokalemia, ≥Grade 3” value [2, 6] was 1 (7) n (%), the “Hypomagnesemia, any grade” value [2, 6] was 7 (50) n (%) and the “Hypomagnesemia, ≥Grade 3” value [2, 6] was 0 n (%). For the same compound, the “Hyponatremia, any grade” value [2, 6] was 6 (43) n (%), the “Hyponatremia, ≥Grade 3” value [2, 6] was 0 n (%) and the “Leukopenia, any grade” value [2, 6] was 14 (100) n (%). The “Leukopenia, ≥Grade 3” value [2, 6] was 9 (64) n (%), the “Lymphopenia, any grade” value [2, 6] was 7 (50) n (%) and the “Lymphopenia, ≥Grade 3” value [2, 6] was 7 (50) n (%). The “Mucositis, oral, any grade” value [2, 6] was 5 (36) n (%), the “Mucositis, oral, ≥Grade 3” value [2, 6] was 2 (14) n (%) and the “Myalgia, any grade” value [2, 6] was 5 (36) n (%). The “Myalgia, ≥Grade 3” value [2, 6] was 0 n (%), the “Nausea, any grade” value [2, 6] was 10 (71) n (%) and the “Nausea, ≥Grade 3” value [2, 6] was 0 n (%). For the same compound, the “Neuropathy, sensory, any grade” value [2, 6] was 5 (36) n (%), the “Neuropathy, sensory, ≥Grade 3” value [2, 6] was 0 n (%) and the “Neutropenia, any grade” value [2, 6] was 13 (93) n (%). The “Neutropenia, ≥Grade 3” value [2, 6] was 11 (79) n (%), the “Pain, not otherwise specified, any grade” value [2, 6] was 5 (36) n (%) and the “Pain, not otherwise specified, ≥Grade 3” value [2, 6] was 0 n (%). For the same compound, the “Rash, skin toxicity, any grade” value [2, 6] was 8 (57) n (%), the “Rash, skin toxicity, ≥Grade 3” value [2, 6] was 0 n (%) and the “Thrombocytopenia, any grade” value [2, 6] was 13 (93) n (%). For the same compound, the “Thrombocytopenia, ≥Grade 3” value [2, 6] was 0 n (%), the febrile neutropenia ([2]; both groups) was “no episodes of febrile neutropenia” and the treatment-related deaths ([2]; both groups) was “no treatment-related deaths”. The AUC(0-t) [3, 7] was 1220 ng·h/mL, the AUC(0-t) [3, 8] was 1520 ng·h/mL and the Cmax [3, 7] was 285 ng/mL. For the same compound, the Cmax [3, 8] was 399 ng/mL, the Tmax [3, 7] was 4.83 h and the Tmax [3, 8] was 2.13 h. It also gave an AUC(0-t) [3, 9] of 2550 ng·h/mL, an AUC(0-t) [3, 10] of 1970 ng·h/mL and a Cmax [3, 10] of 555 ng/mL. The Tmax [3, 9] was 3.67 h, the Tmax [3, 10] was 2.08 h and the AUC(0-t) [3, 11] was 3460 ng·h/mL. It also gave an AUC(0-t) [3, 12] of 3410 ng·h/mL, a Cmax [3, 11] of 933 ng/mL and a Cmax [3, 12] of 960 ng/mL. The Tmax [3, 11] was 1.71 h, the Tmax [3, 12] was 2.38 h and the “plasma exposure to buparlisib versus dose” value ([3]; 50 to 100 mg, with carboplatin + paclitaxel, Groups 1 and 2) was “dose-related increases in plasma exposure”.

Reference: PMC6698915 (Cancer chemotherapy and pharmacology, 2015)
